The record followed here is ChEMBL document CHEMBL1139005, “Branched diacylglycerol-lactones as potent protein kinase C ligands and alpha-secretase activators” (J Med Chem, 2006).

The subject of assay [1] is W4 (Rattus norvegicus). The experiment in a line: Activation of alpha secretase assessed by sAPPalpha secretion in W4 cells relative to control. More on the design: concentration or dose not given beside the values.
Assay [2] deals with Protein kinase C alpha type (Homo sapiens, UniProt P17252). As to the kind of experiment: Displacement of [20-3H]PDBu from recombinant PKC alpha in presence of phosphatidylserine. The essentials: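 Competition for bound [20-3H]phorbol 12,13-dibutyrate on recombinant PKC-α with phosphatidylserine present; IC50 obtained by fitting points to the theoretical competition curve, then converted to Ki.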

`CC(C)CC(C/C=C1\CC(CO)(COC(=O)C(C)(C)C)OC1=O)CC(C)C` (configuration not stated) came in with an Activity in assay [1] of 133%.
As to `CC(C)CC(C/C=C1\CC(CO)(COC(=O)CC(C(C)C)C(C)C)OC1=O)CC(C)C` (configuration not stated), the Activity in assay [1] turned out to be 225%.
`CCCCCC(=O)OCC1(CO)C/C(=C\CC(CC(C)C)CC(C)C)C(=O)O1` (configuration not stated): the inhibition constant Ki in assay [2] stood at 6.18 nM.
Turning to `CC(C)CC(C/C=C1/C[C@@](CO)(COC(=O)C(C)(C)C)OC1=O)CC(C)C`, in assay [2], the Ki turned out to be 1.45 nM. This compound also registered an Activity in assay [1] of 209%.
Consider `CC(C)CC(C/C=C1/CC(CO)(COC(=O)CC(CC(C)C)CC(C)C)OC1=O)CC(C)C` (configuration not stated), for which the inhibition constant Ki in assay [2] worked out at 6.88 nM.
As to `CC(C)CC(C/C=C1/CC(/C=C/C(=O)OC(C)(C)C)(CO)OC1=O)CC(C)C` (configuration not stated), the Ki in assay [2] is 18 nM. The Activity in assay [1] is given as 200%.
As to `CCCCCCCC(=O)OCC1(CO)CC/C(=C\CC(CC(C)C)CC(C)C)C(=O)O1` (configuration not stated), in assay [2], the Ki came out at 129 nM.
For the compound `CC(C)CC(C/C=C1\CCC(CO)(COC(=O)C(C)(C)C)OC1=O)CC(C)C` (configuration not stated), the Ki in assay [2] turned out to be 48 nM.
On to `CCCCCC(=O)OCC1(CO)CC/C(=C\CC(CC(C)C)CC(C)C)C(=O)O1` (configuration not stated), for which, in assay [2], the inhibition constant Ki came to 147 nM.
`CCCCCCCC(=O)OCC1(CO)C/C(=C/CC(CC(C)C)CC(C)C)C(=O)O1` (configuration not stated): the Ki in assay [2] came out at 4.97 nM. In addition, the Activity in assay [1] amounted to 158%.
As for `CC(C)=CCC1(CC=C(C)C)CC(CO)(COC(=O)C(C)(C)C)OC1=O` (configuration not stated), the inhibitory constant (Ki) in assay [2] worked out at 2100 nM.
Consider `CC(C)CC(C/C=C1/CCC(CO)(COC(=O)C(C)(C)C)OC1=O)CC(C)C` (configuration not stated), for which the Ki in assay [2] was found to be 28 nM.
With `CCCC(=O)O[C@@H]1[C@@H](C)[C@@]2(O)[C@@H](C=C(CO)C[C@]3(O)C(=O)C(C)=C[C@@H]23)[C@@H]2C(C)(C)[C@]12OC(=O)CCC`, the Activity in assay [1] was found to be 185%.
For `CC(C)CCC1(CCC(C)C)CC(CO)(COC(=O)C(C)(C)C)OC1=O` (configuration not stated), the inhibitory constant (Ki) in assay [2] is 18300 nM.
On to `CC(C)CC(C/C=C1\CC(CO)(COC(=O)c2ccccc2)OC1=O)CC(C)C` (configuration not stated), for which the Ki in assay [2] was 16.1 nM. In addition, the Activity in assay [1] turned out to be 131%.
Regarding `CC(C)CC(C/C=C1\CC(/C=C/C(=O)OC(C)(C)C)(CO)OC1=O)CC(C)C` (configuration not stated), the Ki in assay [2] was determined as 173 nM.
For `CC(C)CC(C/C=C1/CC(CO)(COC(=O)c2ccccc2)OC1=O)CC(C)C` (configuration not stated), the inhibitory constant (Ki) in assay [2] came out at 6.66 nM. The Activity in assay [1] came to 157%.
As for `CCCCCC(=O)OCC1(CO)C/C(=C/CC(CC(C)C)CC(C)C)C(=O)O1` (configuration not stated), the Ki in assay [2] stood at 3.78 nM.
Turning to `CCCCCCCC(=O)OCC1(CO)C/C(=C\CC(CC(C)C)CC(C)C)C(=O)O1` (configuration not stated), the inhibitory constant (Ki) in assay [2] was found to be 6.04 nM. In addition, the Activity in assay [1] stood at 141%.
Consider `CC(C)CC(C/C=C1\CC(/C=C\C(=O)OC(C)(C)C)(CO)OC1=O)CC(C)C` (configuration not stated), for which the Ki in assay [2] was 21700 nM.
Regarding `CC(C)CC(C/C=C1/CC(CO)(COC(=O)C(C)(C)C)OC1=O)CC(C)C` (configuration not stated), the Activity in assay [1] is given as 177%.
